Assay results as given in ChEMBL document CHEMBL1821554, “Synthesis and anticancer activity of chalcone-pyrrolobenzodiazepine conjugates linked via 1,2,3-triazole ring side-armed with alkane spacers” (2011).
Active and inactive are the calls of the source. The calls are words filed in the database; no cut-off is given here.

Experiments:
[1] = test system: ZR-75-1; assay: Anticancer activity against human ZR-75-1 cells by SRB method; type: functional
In short: (§1)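 Growth inhibition over a panel of human cancer lines (lung, ovarian, oral, colon, prostate, cervix, breast). Value is the 50% growth-inhibition concentration, reported as the mean ± standard error of the mean of three determinations.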

[2] = test system: MCF7; assay: Cytotoxicity against human MCF7 cells assessed as reduction in cell viability at 2 uM after 24 hrs by MTT assay; type: functional, cell-based
[3] = test system: MCF7; assay: Cell cycle arrest in human MCF7 cells assessed as accumulation at G0 phase at 10 uM after 24 hrs using propidium iodide staining based flow cytometric analysis (reference value: 1.27 +/- 0.08 %); type: functional
[4] = test system: KB; assay: Anticancer activity against human KB cells by SRB method; type: functional; in short: as §1
[5] = test system: SiHa; assay: Anticancer activity against human SiHa cells by SRB method; type: functional; in short: as §1
[6] = test system: MCF7; assay: Cell cycle arrest in human MCF7 cells assessed as accumulation at G2/M phase at 10 uM after 24 hrs using propidium iodide staining based flow cytometric analysis (reference value: 38.15 +/- 1.068 %); type: functional
[7] = Anticancer activity against human DWD cells by SRB method; type: functional; in short: as §1
[8] = test system: MCF7; assay: Cell cycle arrest in human MCF7 cells assessed as accumulation at G1 phase at 10 uM after 24 hrs using propidium iodide staining based flow cytometric analysis (reference value: 47.64 +/- 1.49 %); type: functional
[9] = Anticancer activity against human Gurav cells by SRB method; type: functional; in short: as §1
[10] = test system: COLO 205; assay: Anticancer activity against human COLO205 cells by SRB method; type: functional; in short: as §1
[11] = test system: MCF7; assay: Anticancer activity against human MCF7 cells by SRB method; type: functional; in short: as §1
[12] = test system: MCF7; assay: Cell cycle arrest in human MCF7 cells assessed as accumulation at G0/G1 phase at 4 uM after 24 hrs using propidium iodide staining based flow cytometric analysis; type: functional
In short: (§2)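 MCF-7 cells were seeded at 5 × 10^5 per 60 mm dish and grown for 24 h, then exposed to 4 µM compound for 24 h. Cells were trypsinized, fixed in ice-cold 70% ethanol at 4 °C for 30 min and treated with 1 mg/ml RNase at 37 °C for 30 min. They were stained with propidium iodide/citrate/Triton X-100, and DNA content was read on 20,000 events by flow cytometry. Three independent repeats.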

[13] = test system: MCF7; assay: Cell cycle arrest in human MCF7 cells assessed as accumulation at S phase at 10 uM after 24 hrs using propidium iodide staining based flow cytometric analysis (reference value: 12.92 +/- 1 %); type: functional
[14] = test system: MCF7; assay: Induction of cell cycle arrest at G1 phase in human MCF7 cells at 4 uM after 24 hrs using propidium iodide staining based flow cytometric analysis; type: functional; in short: as §2
[15] = test system: PC-3; assay: Anticancer activity against human PC3 cells by SRB method; type: functional; in short: as §1
[16] = test system: HOP-62; assay: Anticancer activity against human HOP62 cells by SRB method; type: functional; in short: as §1
[17] = test system: A549; assay: Anticancer activity against human A549 cells by SRB method; type: functional; in short: as §1
[18] = test system: A2780; assay: Anticancer activity against human A2780 cells by SRB method; type: functional; in short: as §1
[19] = Down regulation of NF-kappaB activity expressed in human MCF7 cells transfected with NF-kB SEAP plasmid at 4 uM after 24 hrs by chemiluminescence-based luminometric analysis; type: cell-based
In short: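 MCF-7 cells were transiently transfected with the NF-kB SEAP plasmid using lipofectamine 2000. After 24 h, cells were treated with 4 µM compound for 24 h. Lysates were assayed with a chemiluminescent reagent and read by luminometry and by 30 min X-ray film exposure. Transfected untreated cells served as control.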

[20] = test system: MCF7; assay: Induction of apoptosis in human MCF7 cells assessed as down regulation of Bcl2 expression at 4 uM after 24 hrs by ELISA; type: functional, cell-based
In short: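 MCF-7 cells were treated with 4 µM compound for 24 h. Lysates were added to Bcl2 antibody-coated wells, followed by biotinylated anti-human Bcl2 monoclonal antibody, and bound Bcl2 was detected with streptavidin-HRP (sandwich ELISA).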

[21] = biological target: G1/S-specific cyclin-D1 (Homo sapiens) (UniProt P24385); assay: Down regulation of Cyclin D1 promoter activity expressed in human MCF7 cells co-transfected with luciferase gene at 4 uM after 24 hrs by luciferase reporter gene assay; type: cell-based
In short: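 MCF-7 cells were transfected for 24 h with the cyclin D1 promoter (−1745) luciferase construct, which contains an NF-kB site. Cells were then treated with 4 µM compound (final) for a further 24 h, and lysate luciferase was measured by luminometer. Untransfected cells served as negative control and transfected untreated cells as control.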

[22] = test system: MCF7; assay: Induction of apoptosis in human MCF7 cells assessed as down regulation of Bcl-xL expression at 4 uM after 24 hrs by Western blot
[23] = test system: MCF7; assay: Downregulation of cyclin D1 protein expression in human MCF7 cells at 4 uM after 24 hrs by Western blot analysis; type: functional, cell-based
In short: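 MCF-7 cells at 80% confluency were treated with 4 µM compound for 24 h. Cells were lysed in RIPA buffer with protease inhibitors and protein was quantified by Bradford. 50 µg per lane was run on 12% SDS-PAGE and transferred to PVDF. Blots were probed overnight at 4 °C with rabbit polyclonal anti-cyclin D1, with β-actin as loading control, and detected by chemiluminescence.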

[24] = test system: MCF7; assay: Cytotoxicity against human MCF7 cells assessed as reduction in cell viability at 4 uM after 24 hrs by MTT assay; type: functional, cell-based
In short: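 MCF-7 cells were seeded at 10,000 per well and left overnight, then treated with 4 µM compound for 24 h. MTT was added for 2 h at 37 °C, formazan was solubilized in extraction buffer, and OD was read at 570 nm. Untreated cells served as control. Three independent experiments, SD.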

G1/S-specific cyclin-D1 (Homo sapiens), sequence (P24385 whole entry): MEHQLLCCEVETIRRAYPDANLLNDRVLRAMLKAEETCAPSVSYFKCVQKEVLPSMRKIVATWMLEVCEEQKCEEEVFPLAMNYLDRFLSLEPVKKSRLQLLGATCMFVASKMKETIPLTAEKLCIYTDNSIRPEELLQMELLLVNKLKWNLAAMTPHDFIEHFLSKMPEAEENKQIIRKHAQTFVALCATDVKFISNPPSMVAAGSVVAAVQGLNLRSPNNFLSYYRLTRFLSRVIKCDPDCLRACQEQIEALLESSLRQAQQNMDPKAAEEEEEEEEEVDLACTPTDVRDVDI

Row | SMILES | GI50 [1] | Activity [2] | Activity [3] | GI50 [4] | Activity [6] | GI50 [7] | Activity [8] | GI50 [9] | GI50 [10] | GI50 [11] | Activity [12] | Activity [13] | Activity [14] | GI50 [15] | GI50 [16] | GI50 [17] | GI50 [18] | Activity [19] | Activity [20] | Activity [21] | other results
1 | COc1cc(/C=C/C(=O)c2ccccc2O)ccc1OCCCCCn1cc(COc2cc3c(cc2OC)C(=O)N2CCC[C@H]2C=N3)nn1 | 170 nM | inactive | 7.81% | 180 nM | 35.88% | 2300 nM | 46.39% | 160 nM | 140 nM | 2100 nM | 56.23% | 9.89% | Active | 2040 nM | 2560 nM | 170 nM | 140 nM |  |  |  | GI50 [5]: 2710 nM
2 | COc1cc(/C=C/C(=O)c2cc(Cl)ccc2O)ccc1OCCCCCn1cc(COc2cc3c(cc2OC)C(=O)N2CCC[C@H]2C=N3)nn1 | 2020 nM | inactive | 10.75% |  | 22.06% | 2300 nM | 60.56% | 190 nM | 100 nM | 180 nM | 60.18% | 7.28% | Active | 190 nM | 2280 nM | 2090 nM | 150 nM | Active | Active | Active | Activity [22]: Active; Activity [23]: Active
3 | COc1cc(/C=C/C(=O)c2ccc(O)cc2)ccc1OCCCn1cc(COc2cc3c(cc2OC)C(=O)N2CCC[C@H]2C=N3)nn1 | 170 nM | inactive | 13.67% | 2030 nM | 7.33% | 120 nM | 72.51% | 130 nM |  | 160 nM | 87.7% | 6.48% | Active | 160 nM | 170 nM | 150 nM | 120 nM | Active | Active | Active | GI50 [5]: 180 nM; Activity [24]: Active; Activity [22]: Active; Activity [23]: Active
4 | COc1cc2c(cc1OCc1ccccc1)N=C[C@@H]1C[C@H](n3cc(COc4ccc(/C=C/C(=O)c5ccccc5O)cc4OC)nn3)CN1C2=O |  | inactive | 5.21% |  | 32.06% |  | 54.61% |  |  |  | 59.79% | 6.65% | Active |  |  |  |  |  |  |  | 
5 | COc1cc(/C=C/C(=O)c2cc(Cl)ccc2O)ccc1OCCCCn1cc(COc2cc3c(cc2OC)C(=O)N2CCC[C@H]2C=N3)nn1 | 190 nM | inactive | 10.51% | 2660 nM | 31.07% | < 170 nM | 50.63% | 1660 nM | < 100 nM | 160 nM | 61.38% | 7.74% | Active | 160 nM | 2500 nM | 190 nM | 130 nM |  |  |  | 
6 | COc1cc(/C=C/C(=O)c2ccccc2O)ccc1OCCCn1cc(COc2cc3c(cc2OC)C(=O)N2CCC[C@H]2C=N3)nn1 | 2200 nM | inactive | 12.06% | 2190 nM | 14.32% |  | 64.08% | 2310 nM | 150 nM | 2400 nM | 76.87% | 9.52% | Active | 2480 nM | 2920 nM | 2330 nM | 170 nM | Active | Active | Active | Activity [24]: Active; Activity [22]: Active; Activity [23]: Active
